Measurements: ChEMBL document CHEMBL1124766, “Novel benzamides as selective and potent gastric prokinetic agents. 1. Synthesis and structure-activity relationships of N-[(2-morpholinyl)alkyl]benzamides” (1990)
One block for each compound: values may come before it.

How the values were obtained:
Rattus norvegicus [1] = test: Evaluated for the effects on the gastric emptying rates of resin pellets solid meal through the stomach in rats, at a dose of 5.0 mg/Kg administered perorally; type: functional
Method in brief: (§1)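 Rats fasted 18 h. Compound suspended in 0.5% tragacanth given orally 30 min before 40 resin pellets (Amberlite IRA-93, 1-mm) are delivered into the stomach by tube. Animals killed 1 h later and pellets remaining in the stomach counted (Jacoby method). Result given as % enhancement over tragacanth-control mean; Duncan's multiple range test.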

Rattus norvegicus [2] = test: Evaluated for the effects on the gastric emptying rates of resin pellets solid meal through the stomach in rats, at a dose of 2.0 mg/Kg administered perorally; type: functional; method in brief: as §1
Rattus norvegicus [3] = test: Evaluated for the effects on the gastric emptying rates of phenol red semisolid meal through the stomach in rats, at a dose of 2.0 mg/Kg administered perorally.; type: functional
Method in brief: (§2)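 Mice or rats fasted 18 h. Compound suspended in 0.5% tragacanth given orally 60 min before a gavaged meal of 0.05% phenol red in 1.5% aqueous methylcellulose (0.2 mL/mouse, 1.5 mL/rat). Animals killed 15 min later; phenol red left in stomach measured (Scarpignato method). Emptying expressed as % enhancement over tragacanth-control mean; Duncan's multiple range test.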

Rattus norvegicus [4] = test: Evaluated for the effects on the gastric emptying rates of phenol red semisolid meal through the stomach in rats, at a dose of 10.0 mg/Kg administered perorally; type: functional; method in brief: as §2
Rattus norvegicus [5] = test: Evaluated for the effects on the gastric emptying rates of resin pellets solid meal through the stomach in rats, at a dose of 10 mg/Kg administered perorally; type: functional; method in brief: as §1
Mus musculus [6] = test: Evaluated for the effects on the gastric emptying rates of phenol red semisolid meal through the stomach in mouse, at a dose of 1 mg/Kg administered perorally; type: functional; method in brief: as §2
Rattus norvegicus [7] = test: Evaluated for the effects on the gastric emptying rates of phenol red semisolid meal through the stomach in rats, at a dose of 0.5 mg/Kg administered perorally; type: functional; method in brief: as §2
Mus musculus [8] = test: Evaluated for the effects on the gastric emptying rates of phenol red semisolid meal through the stomach in mouse, at a dose of 0.5 mg/Kg administered perorally; type: functional; method in brief: as §2
Mus musculus [9] = test: Evaluated for the effects on the gastric emptying rates of phenol red semisolid meal through the stomach in mouse, at a dose of 5 mg/Kg administered perorally; type: functional; method in brief: as §2
Rattus norvegicus [10] = test: Evaluated for the effects on the gastric emptying rates of phenol red semisolid meal through the stomach in rats, at a dose of 5.0 mg/Kg administered perorally; type: functional; method in brief: as §2
Mus musculus [11] = test: Evaluated for the effects on the gastric emptying rates of phenol red semisolid meal through the stomach in mouse, at a dose of 2 mg/Kg administered perorally; type: functional; method in brief: as §2
[12] = system: dopamine D2 receptor (Canis familiaris); test: Evaluated for the dopamine D2 receptor antagonistic activity (antagonism of apomorphine-induced emesis in dogs) at a dose of 3.0 mg/kg administered perorally; details: Canis lupus familiaris
Rattus norvegicus [13] = test: Evaluated for the effects on the gastric emptying rates of phenol red semisolid meal through the stomach in rats, at a dose of 0.5 mg/kg administered perorally; type: functional; details: route oral; method in brief: as §2
Rattus norvegicus [14] = test: Evaluated for the effects on the gastric emptying rates of resin pellets solid meal through the stomach in rats, at a dose of 5.0 mg/kg administered perorally; type: functional; details: route oral; method in brief: as §1
Mus musculus [15] = test: Evaluated for the effects on the gastric emptying rates of phenol red semisolid meal through the stomach in mouse, at a dose of 5 mg/kg administered perorally; type: functional; details: route oral; method in brief: as §2
Mus musculus [16] = test: Evaluated for the effects on the gastric emptying rates of phenol red semisolid meal through the stomach in mouse, at a dose of 0.5 mg/kg administered perorally; type: functional; details: route oral; method in brief: as §2
Mus musculus [17] = test: Evaluated for the effects on the gastric emptying rates of phenol red semisolid meal through the stomach in mouse, at a dose of 2 mg/kg administered perorally (po); (p<0.01); type: functional; method in brief: as §2
Rattus norvegicus [18] = test: Evaluated for the effects on the gastric emptying rates of phenol red semisolid meal through the stomach in rats, at a dose of 5.0 mg/kg administered perorally; type: functional; details: route oral; method in brief: as §2
Rattus norvegicus [19] = test: Evaluated for the effects on the gastric emptying rates of phenol red semisolid meal through the stomach in rats, at a dose of 10.0 mg/kg administered perorally; type: functional; details: route oral; method in brief: as §2
Mus musculus [20] = test: Evaluated for the effects on the gastric emptying rates of phenol red semisolid meal through the stomach in mouse, at a dose of 1 mg/kg administered perorally; type: functional; details: route oral; method in brief: as §2
Rattus norvegicus [21] = test: Evaluated for the effects on the gastric emptying rates of resin pellets solid meal through the stomach in rats, at a dose of 2.0 mg/kg administered perorally; type: functional; details: route oral; method in brief: as §1
Rattus norvegicus [22] = test: Evaluated for the effects on the gastric emptying rates of phenol red semisolid meal through the stomach in rats, at a dose of 2.0 mg/kg administered perorally; type: functional; details: route oral; method in brief: as §2
[23] = molecular target: D(2) dopamine receptor (Canis lupus familiaris) (UniProt Q9GJU1); test: Evaluated for the dopamine D2 receptor antagonistic activity (antagonism of the apomorphine-induced emesis in dogs) at a dose of 3.0 mg/kg administered perorally (po).; type: functional, organism-based; set-up: dose 3 mg/kg
Method in brief: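 Male beagle dogs (10-16 kg), groups of three to six, pretreated with test compound; 2 h later apomorphine hydrochloride 0.3 mg/kg s.c.; emetic episodes counted over 1 h. Modified Janssen method.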

Rattus norvegicus [24] = test: Evaluated for the effects on the gastric emptying rates of resin pellets solid meal through the stomach in rats, at a dose of 10 mg/kg administered perorally; type: functional; details: route oral; method in brief: as §1
Mus musculus [25] = test: Evaluated for the effects on the gastric emptying rates of phenol red semisolid meal through the stomach in mouse, at a dose of 2 mg/kg administered perorally; type: functional; details: route oral; method in brief: as §2
[26] = molecular target: D(2) dopamine receptor (Canis lupus familiaris) (UniProt Q9GJU1); details: 3.0 mg/kg

Chain of D(2) dopamine receptor (Canis lupus familiaris) (Q9GJU1 whole entry): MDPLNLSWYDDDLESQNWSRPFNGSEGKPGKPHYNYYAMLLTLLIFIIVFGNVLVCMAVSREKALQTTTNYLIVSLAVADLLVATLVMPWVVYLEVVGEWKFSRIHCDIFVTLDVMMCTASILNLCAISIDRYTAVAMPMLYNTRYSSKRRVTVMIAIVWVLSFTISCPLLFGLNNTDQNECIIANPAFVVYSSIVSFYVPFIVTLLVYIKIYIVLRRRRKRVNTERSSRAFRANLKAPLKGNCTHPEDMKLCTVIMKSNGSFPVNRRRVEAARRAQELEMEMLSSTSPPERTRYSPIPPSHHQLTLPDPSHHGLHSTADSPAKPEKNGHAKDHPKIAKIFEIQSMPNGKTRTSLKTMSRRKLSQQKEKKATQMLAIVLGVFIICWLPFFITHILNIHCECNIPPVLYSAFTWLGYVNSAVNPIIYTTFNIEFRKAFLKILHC

SMILES: COc1cc(N)c(Cl)cc1C(=O)NCC1CN(Cc2ccccc2)CCO1 (stereo not drawn) [listing 1 of 2 here]
GE (Rattus norvegicus [1]): 70%
GE (Rattus norvegicus [2]): 49%
GE (Rattus norvegicus [3]): 26%
GE (Rattus norvegicus [4]): 52%
GE (Rattus norvegicus [5]): 78%
GE (Mus musculus [6]): 49%
GE (Rattus norvegicus [7]): 18%
GE (Mus musculus [8]): 50%
GE (Mus musculus [9]): 68%
GE (Rattus norvegicus [10]): 35%
GE (Mus musculus [11]): 46%

SMILES: COc1cc(N)c(Cl)cc1C(=O)NCC1CN(Cc2ccccc2)CCO1 (stereo not drawn) [listing 2 of 2 here]
inhibition [12]: 4%

SMILES: CC(=O)Nc1cc(O)c(C(=O)NCC2CN(Cc3ccccc3)CCO2)cc1Cl (stereo not drawn)
GE (Rattus norvegicus [3]): 11%

SMILES: COc1cc(NC(C)=O)ccc1C(=O)NCC1CN(Cc2ccccc2)CCO1.O (stereo not drawn)
GE (Rattus norvegicus [3]): 24%

SMILES: COc1ccc(Cl)cc1C(=O)NCC1CN(Cc2ccccc2)CCO1.Cl (stereo not drawn)
GE (Rattus norvegicus [3]): 19%

SMILES: O=C(NCC1CN(Cc2ccccc2)CCO1)c1ccc2c(c1)OCO2.O=C(O)/C=C/C(=O)O (stereo not drawn)
GE (Rattus norvegicus [3]): 34%

SMILES: O=C(NCC1CN(Cc2ccccc2)CCO1)c1c(F)c(F)c(F)c(F)c1F.O=C(O)C(=O)O (stereo not drawn)
GE (Rattus norvegicus [3]): 9%

SMILES: COc1cc(C(=O)NCC2CN(Cc3ccccc3)CCO2)cc(OC)c1OC.O=C(O)C(=O)O (stereo not drawn)
GE (Rattus norvegicus [3]): 11%

SMILES: CCOc1ccc(S(N)(=O)=O)cc1C(=O)NCC1CN(Cc2ccccc2)CCO1 (stereo not drawn)
GE (Rattus norvegicus [3]): 19%

SMILES: Nc1cc(O)c(C(=O)NCC2CN(Cc3ccccc3)CCO2)cc1Cl.O (stereo not drawn)
GE (Rattus norvegicus [3]): 36%

SMILES: COc1cc(N)c(Cl)cc1C(=O)NCCCC1CN(Cc2ccccc2)CCO1.O=C(O)C(=O)O (stereo not drawn)
GE (Rattus norvegicus [3]): 23%

SMILES: CN(C)c1c(Cl)cc(C(=O)NCC2CN(Cc3ccccc3)CCO2)c(O)c1Cl.O=C(O)C(=O)O (stereo not drawn)
GE (Rattus norvegicus [3]): 14%

SMILES: CN(C)c1cc(O)c(C(=O)NCC2CN(Cc3ccccc3)CCO2)cc1Cl.O=C(O)C(=O)O (stereo not drawn)
GE (Rattus norvegicus [3]): 27%

SMILES: CNc1cc(OC)c(C(=O)NCC2CN(Cc3ccccc3)CCO2)cc1Cl.O=C(O)/C=C/C(=O)O (stereo not drawn)
GE (Rattus norvegicus [3]): 14%

SMILES: COc1cc(N)c([N+](=O)[O-])cc1C(=O)NCC1CN(Cc2ccccc2)CCO1.O (stereo not drawn)
GE (Rattus norvegicus [3]): 14%

SMILES: CCOc1cc(N)c(Cl)cc1C(=O)NCC1CN(Cc2ccccc2)CCO1.O (stereo not drawn)
GE (Rattus norvegicus [13]): 34%
GE (Rattus norvegicus [14]): 76%
GE (Mus musculus [15]): 38%
GE (Mus musculus [16]): 35%
GE (Mus musculus [17]): 52%
GE (Rattus norvegicus [18]): 56%
GE (Rattus norvegicus [19]): 49%
GE (Mus musculus [20]): 23%
GE (Rattus norvegicus [21]): 58%
GE (Rattus norvegicus [22]): 54%
inhibition [23]: 5%

SMILES: COc1ccc(S(N)(=O)=O)cc1C(=O)NCC1CN(Cc2ccccc2)CCO1 (stereo not drawn)
GE (Rattus norvegicus [3]): 24%

SMILES: COc1cc(N)ccc1C(=O)NCC1CN(Cc2ccccc2)CCO1 (stereo not drawn)
GE (Rattus norvegicus [3]): 11%

SMILES: COc1cc(N)c(Cl)cc1C(=O)NCC1CN(Cc2ccccc2)CCO1.Cl (stereo not drawn)
GE (Rattus norvegicus [3]): 39%

SMILES: COc1cc(N)c(Cl)cc1C(=O)NCCC1CN(Cc2ccccc2)CCO1.O=C(O)/C=C/C(=O)O (stereo not drawn)
GE (Rattus norvegicus [3]): 35%

SMILES: COc1cc(N)c(Cl)cc1C(=O)OCC1CN(Cc2ccccc2)CCO1 (stereo not drawn)
GE (Rattus norvegicus [3]): 17%

SMILES: CCOc1cc(N(C)C)c(Cl)cc1C(=O)NCC1CN(Cc2ccccc2)CCO1.O=C(O)C(=O)O (stereo not drawn)
GE (Rattus norvegicus [3]): 51%

inhibition [26]: 100%
SMILES: CCN(CC)CCNC(=O)c1cc(Cl)c(N)cc1OC [METOCLOPRAMIDE]
GE (Rattus norvegicus [14]): 23%
GE (Mus musculus [15]): 28%
GE (Rattus norvegicus [24]): 43%
GE (Rattus norvegicus [18]): 26%
GE (Mus musculus [25]): 20%
GE (Rattus norvegicus [19]): 31%
GE (Mus musculus [20]): -10%
GE (Rattus norvegicus [22]): 21%

SMILES: COc1cc(N)c(Cl)cc1C(=O)NC1CCN(CCCOc2ccc(F)cc2)CC1OC (stereo not drawn) [CISAPRIDE]
GE (Rattus norvegicus [13]): 14%
GE (Mus musculus [15]): 38%
GE (Mus musculus [16]): 24%
GE (Rattus norvegicus [18]): 50%
GE (Mus musculus [25]): 36%
GE (Rattus norvegicus [19]): 43%
GE (Mus musculus [20]): 29%
GE (Rattus norvegicus [22]): 47%

SMILES: COc1cc(Cl)ccc1C(=O)NCC1CN(Cc2ccccc2)CCO1.Cl (stereo not drawn)
GE (Rattus norvegicus [3]): 23%

SMILES: COc1ccccc1C(=O)NCC1CN(Cc2ccccc2)CCO1.O=C(O)/C=C/C(=O)O (stereo not drawn)
GE (Rattus norvegicus [3]): 17%

SMILES: COc1cc(N)c(Cl)cc1C(=O)N(C)CC1CN(Cc2ccccc2)CCO1.O=C(O)/C=C/C(=O)O (stereo not drawn)
GE (Rattus norvegicus [3]): 15%

SMILES: COc1cc(N(C)C)c(Cl)cc1C(=O)NCC1CN(Cc2ccccc2)CCO1.O=C(O)/C=C/C(=O)O (stereo not drawn)
GE (Rattus norvegicus [13]): 27%
GE (Rattus norvegicus [14]): 5%
GE (Mus musculus [15]): 43%
GE (Mus musculus [16]): 7%
GE (Rattus norvegicus [18]): 47%
GE (Mus musculus [25]): 43%
GE (Rattus norvegicus [19]): 49%
GE (Mus musculus [20]): 33%
GE (Rattus norvegicus [21]): 15%
GE (Rattus norvegicus [22]): 52%
inhibition [23]: 0%

SMILES: CCSc1ccc(S(N)(=O)=O)cc1C(=O)NCC1CN(Cc2ccccc2)CCO1 (stereo not drawn)
GE (Rattus norvegicus [3]): 27%

SMILES: COc1c(Cl)cc(Cl)c(OC)c1C(=O)NCC1CN(Cc2ccccc2)CCO1 (stereo not drawn)
GE (Rattus norvegicus [3]): 4%

SMILES: COc1cc(N)c(Br)cc1C(=O)NCC1CN(Cc2ccccc2)CCO1 (stereo not drawn)
GE (Rattus norvegicus [3]): 10%

SMILES: CCN(CC)c1cc(OC)c(C(=O)NCC2CN(Cc3ccccc3)CCO2)cc1Cl.O=C(O)C(=O)O (stereo not drawn)
GE (Rattus norvegicus [3]): 21%

SMILES: Nc1ccc(C(=O)NCC2CN(Cc3ccccc3)CCO2)cc1Cl.O=C(O)C(=O)O (stereo not drawn)
GE (Rattus norvegicus [3]): 30%

SMILES: CCOc1cc(N)c(Cl)cc1C(=O)NCCC1CN(Cc2ccccc2)CCO1 (stereo not drawn)
GE (Rattus norvegicus [3]): 45%

SMILES: NS(=O)(=O)c1ccc(Cl)c(C(=O)NCC2CN(Cc3ccccc3)CCO2)c1 (stereo not drawn)
GE (Rattus norvegicus [3]): 18%

SMILES: COc1cc(Cl)c(N)cc1C(=O)NCC1CN(Cc2ccccc2)CCO1 (stereo not drawn)
GE (Rattus norvegicus [3]): 10%

SMILES: CCOc1cc(N)c(Cl)cc1C(=O)NCCCC1CN(Cc2ccccc2)CCO1 (stereo not drawn)
GE (Rattus norvegicus [3]): 18%

SMILES: O=C(NCC1CN(Cc2ccccc2)CCO1)c1cccc2c1OCO2.O=C(O)/C=C/C(=O)O (stereo not drawn)
GE (Rattus norvegicus [3]): 30%
